PfGluPho inh = PfG6PD (Plasmodium falciparum) enzyme inhibition. 350,000 compounds, 0.78% hits. PfGluPho enzyme, NADPH resazurin-diaphorase fluorescence. AID 504690. inhibition, % at 20 µM;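 active = inhibition reaching at least a set limit at 20 µM in the primary screen, cut at about 59% in these data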
DTT redox prof = compounds producing H2O2 with reducing agent – biochemical, NIH compound library profiling, artefact control for MLSCN library redox annotation, primary screen; DTT-dependent redox cycling H2O2, phenol red/HRP absorbance; 100% = 100 µM peroxide control, 0% = buffer; activation, % at 10 µM; 200,000 compounds, 0.03% hits; AID 878;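 active = activation of at least 50% relative to the plate's high and low controls in the primary single-dose screen; inactive = activation below 50%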;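 note: compound incubated with DTT at 0.8 mM final as the reducing agent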
Lmaj promast = Leishmania major promastigote growth inhibition | Leishmania major promastigotes, resazurin fluorescence viability | inhibition, % at 10 µM | 200,000 compounds, 9% hits | AID 1063;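 note: promastigotes grown with compound for 44 hours at 28 °C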
Diaphorase inh = counter-screen for diaphorase-based assays: diaphorase inhibitors and chemical oxidizers. diaphorase resazurin-to-resorufin fluorescence, NADH, 16 min; bacterial (C. kluyveri) enzyme, not human. inhibition, % at 20 µM. 190,000 compounds, 0.69% hits. AID 1217;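 active = primary screen inhibition at 20 µM above a set limit, cut at about 50% in these data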
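Test system: bacterial diaphorase enzyme (C. kluyveri); Quantity: 0.14 U/mL diaphorase, enzyme working solution; Times: reaction incubation of 16 min at room temperature; Measured by: fluorescence of resorufin formed from resazurin, Ex 544/Em 590 nm; Benchmarks: positive control minus NADH, DMSO neutral control.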
G6PDH CS = inhibits Leuconostoc G6PDH, flagging false hits in G6PDH-based assays | 200,000 compounds, 0.12% hits | inhibition, % at 5 µM | Purified L. mesenteroides G6PDH, diaphorase/resazurin coupled fluorescence, 45 min
Diaphorase act = activates diaphorase or chemically reduces, flagging diaphorase assay artifacts | Diaphorase/resazurin coupled assay, resorufin fluorescence, 16 min; active compounds read high; 1 = vehicle wells, 0 = NADH-free wells | activation factor at 20 µM | 190,000 compounds, 0.005% hits | AID 1229;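 active = diaphorase activity raised at least twofold by the compound at 20 µM; inactive = activation factor below 2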
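Material: purified diaphorase enzyme from Clostridium kluyveri / Medium: HEPES pH 7.4 buffer with MgCl2 and Tween 20 / Schedule: enzyme reaction of 16 min at room temperature / Measured by: resorufin fluorescence, excitation 544 nm, emission 590 nm / Evaluation: rise in resorufin formation, marking diaphorase activation or chemical reduction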
Hits are given with their value; – = inactive; · = no result shown. This is one part of a sample in which hits are shown more often than they occur. Cut-off read from the data, not from the text of the source, unless noted: active = inhibition above about 50%; inactive = the rest.

SMILES | PfGluPho inh | DTT redox prof | Lmaj promast | Diaphorase inh | G6PDH CS | Diaphorase act
Cc1ccc(S(=O)(=O)N(C)c2cc(S(=O)(=O)N3CCC(C)CC3)c(C)cc2C)cc1 | – | – | 77 | – | – | –
COc1ccc2c(c1)c1nnc(SC)nc1n2C | – | – | 95.7 | – | – | –
O=C(OCCN=C1NS(=O)(=O)c2ccccc21)C1CC(=O)N(c2ccc3ccccc3c2)C1 (centres undefined) | – | – | – | – | – | –
COc1ccccc1CNC(=O)c1ccc2nc(N3CCOCC3)sc2c1 | – | · | · | · | · | ·
c1ccc(Cc2noc(CN3CCN(Cc4ccc5c(c4)OCO5)CC3)n2)cc1 | – | – | 90 | – | – | –
CCCC(=O)Nc1cccc(Oc2nc(C)cc(C)c2C#N)c1 | – | – | 52 | – | – | –
O=c1c2c([N+](=O)[O-])cc([N+](=O)[O-])cc2sn1-c1ccc(Br)cc1 | 121 | – | – | 67 | – | –
O=C(CSc1ccccc1)N1CCCC(N2CCN(c3ccccc3)CC2)C1 (centres undefined) | – | · | · | · | · | ·
COc1ccc(Nc2nc(OC)nc(N3CCOCC3)n2)cc1 | – | – | – | – | – | –
O=c1c2ccccc2c(=O)n2n1Cc1ccccc1C2 | – | · | · | · | · | ·
CN(C)CCNC(=O)/C(=C/c1ccc(-c2cccc(Cl)c2)o1)NC(=O)c1ccccc1 | – | – | 100.4 | – | – | –
CC1=C(C(=O)Nc2cccnc2)C(c2ccncc2)n2nnnc2N1 (centres undefined) | – | – | – | · | · | ·
c1ccc(COCCN2CCN(CCOCc3ccccc3)CC2)cc1 | – | – | 95.2 | – | – | –
O=S(=O)(c1ccccc1F)N(Cc1ccco1)Cc1nnc(-c2ccccc2Br)o1 | – | – | 65.1 | – | – | –
CCN(CCNC(=O)CN(C)S(=O)(=O)c1cccc2nsnc12)c1ccccc1 | – | – | 94.8 | – | – | –
O=C(Nc1ccn(CCCNC2CCN(Cc3ccccc3)CC2)c(=O)n1)OCc1ccccc1 | – | · | · | · | · | ·
COc1ccc(NC(=O)CSc2n[nH]c(-c3ccccc3)n2)cc1S(N)(=O)=O | – | · | · | · | · | ·
O=C(/C=C/c1ccccc1Cl)c1ccc(O)cc1 | – | · | · | · | · | ·
O=C(c1cc(COc2ccc(F)cc2Cl)on1)N1CCSCC1 | – | · | · | · | · | ·
CCn1cc(S(=O)(=O)c2ccc(C)cc2)c(=O)c2cc(OC)ccc21 | – | · | · | · | · | ·
OCCNCCCCOc1ccc(OCc2ccccc2)cc1 | – | – | 100 | – | – | –
Oc1ccc2ccccc2c1-c1sc(Nc2ccccc2)n[n+]1-c1ccc(F)cc1 | – | · | · | · | · | ·
Cc1nc2ccccn2c1C(=O)N=Nc1c(O)n(CCC(C)C)c2ccccc12 | – | – | 67 | – | – | –
Nc1nnnn1NCc1cccc(OCc2ccccc2)c1 | – | – | – | – | – | –
O=C(CSc1nc(C2CC2)nc2ccccc12)N1c2ccccc2Sc2ccccc21 | – | – | 50.4 | – | – | –
SMILES | PfGluPho inh | DTT redox prof | Lmaj promast | Diaphorase inh | G6PDH CS | Diaphorase act
CCOC(=O)C1CCCN(C2CCN(Cc3nc(-c4ccccc4)no3)CC2)C1 (centres undefined) | – | – | 73.2 | – | – | –
CC(C)(C)NC(=S)Nc1ccc(Nc2ccccc2)cc1 | – | – | 61.4 | – | – | –
O=C(NCCCl)Nc1ccccc1OCCOc1ccccc1NC(=O)NCCCl | – | · | · | · | · | ·
CSCCC(NC(=O)COc1ccccc1)C(=O)N1CCN(c2ccccc2O)CC1 (centres undefined) | – | · | · | · | · | ·
CCOC(=O)Cn1nc(C)c2ccccc2c1=O | – | – | – | – | – | –
CN(CCOc1ccc(Cl)cc1)C(=O)c1cc(-c2ccco2)nc2ccccc12 | – | · | · | · | · | ·
CCOC(=O)Cc1csc(NC(=O)NC2(C(F)(F)F)Oc3ccc(Cl)cc3O2)n1 (centres undefined) | – | – | 52.9 | – | – | –
COCC(O)CSc1nc(C)[nH]c1[N+](=O)[O-] (centres undefined) | – | – | – | – | – | –
COc1cccc(-n2c(SCc3cc(=O)oc4cc(O)c(O)cc34)nc3ccccc3c2=O)c1 | – | – | – | 58.6 | – | –
O=C(c1cccc(F)c1)N1CCC(N2CCOCC2)CC1 | – | – | 62.5 | – | – | –

Screening data deposited in PubChem by several laboratories.
